Results on 12 compounds are retold here after ChEMBL document CHEMBL4818997, “Synthesis and structure-activity studies of novel anhydrohexitol-based Leucyl-tRNA synthetase inhibitors” (Eur J Med Chem, 2021).

The source made the active and inactive calls. The calls are words filed in the database; no cut-off is given here.

Assay [1] relates to Mycobacterium tuberculosis. Briefly: Antibacterial activity against Mycobacterium tuberculosis H37Ra […] assessed as inhibition of bacterial growth at 128 uM measured after 17 hrs by resazurin based flourimetric assay. It is filed as functional. The procedure, abridged:
(§1)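 M. tuberculosis H37Ra cultured in 7H9 + 10% OADC at 37 °C. Compounds serially pre-diluted 2-fold in DMSO, then diluted in water, final DMSO <1%, top concentration 128 µM. Inoculum 5×10^3 CFU/ml. After 17 h, resazurin added, 1/2 h at 37 °C, fluorescence read (ex 550/em 590 nm). Growth expressed as % reduction versus untreated and medium controls; IC50 derived.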
In general terms: The colour change of resazurin is a common sign of viable cells or microbes.

The subject of a further assay is Candida albicans. Briefly: Antifungal activity against Candida albicans at 64 uM measured after 17 hrs by resazurin based flourimetric assay. The format is functional, organism-based. The method, boiled down: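 Compounds were 4-fold serially diluted in RPMI with 1% DMSO background, from 64.0 µM down to 3.9×10^-3 µM. Miconazole 0.25 µM served as positive control.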

Assay [2] relates to Escherichia coli. Briefly: Antibacterial activity against Escherichia coli ATCC8739 at 64 uM measured after 17 hrs by resazurin based flourimetric assay. It is filed as functional, organism-based. The procedure, abridged:
(§2)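 Bacteria grown in Mueller Hinton broth at 37 °C, inoculum 5×10^3 CFU/ml. […] After 17 h, resazurin was added for 1/2 h and fluorescence read (ex 550/em 590 nm). Results are % growth reduction versus untreated and medium-only wells.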

Another assay addresses Leucine--tRNA ligase (Escherichia coli (strain K12), UniProt P07813). Briefly: Inhibition of recombinant Escherichia coli LeuRS assessed as inhibition of 14C-radiolabelled leucine transfer to tRNA leucine preincubated for 10 mins followed by addition of ATP and measured after 4 mins by Scintillation counting method. The conditions noted are these: read-out: Ki(app).
Assay [3] relates to Staphylococcus aureus. In words: Antibacterial activity against Staphylococcus aureus ATCC6538 at 64 uM measured after 17 hrs by resazurin based flourimetric assay. The format is functional, organism-based. The method, boiled down: as §2
Assay [4] deals with Mycobacterium tuberculosis. Briefly: Antibacterial activity against Mycobacterium tuberculosis H37Ra […] assessed as inhibition of bacterial growth measured after 17 hrs by resazurin based flourimetric assay. The format is functional, organism-based. The procedure, abridged: as §1
In assay [5] the test system is Escherichia coli. Briefly: Antibacterial activity against Escherichia coli ATCC8739 assessed as inhibition of bacterial growth measured after 17 hrs by resazurin based flourimetric assay. The format is functional, organism-based. The conditions noted are these: ATCC8739, ATCC 8739, 17 h. The method, boiled down: as §2
In assay [6] the test system is Staphylococcus aureus. In words: Antibacterial activity against Staphylococcus aureus ATCC6538 assessed as inhibition of bacterial growth measured after 17 hrs by resazurin based flourimetric assay. It is filed as functional, organism-based. The conditions noted are these: ATCC6538, 17 h. The procedure, abridged:
as §2

Leucine--tRNA ligase, sequence (P07813 whole entry): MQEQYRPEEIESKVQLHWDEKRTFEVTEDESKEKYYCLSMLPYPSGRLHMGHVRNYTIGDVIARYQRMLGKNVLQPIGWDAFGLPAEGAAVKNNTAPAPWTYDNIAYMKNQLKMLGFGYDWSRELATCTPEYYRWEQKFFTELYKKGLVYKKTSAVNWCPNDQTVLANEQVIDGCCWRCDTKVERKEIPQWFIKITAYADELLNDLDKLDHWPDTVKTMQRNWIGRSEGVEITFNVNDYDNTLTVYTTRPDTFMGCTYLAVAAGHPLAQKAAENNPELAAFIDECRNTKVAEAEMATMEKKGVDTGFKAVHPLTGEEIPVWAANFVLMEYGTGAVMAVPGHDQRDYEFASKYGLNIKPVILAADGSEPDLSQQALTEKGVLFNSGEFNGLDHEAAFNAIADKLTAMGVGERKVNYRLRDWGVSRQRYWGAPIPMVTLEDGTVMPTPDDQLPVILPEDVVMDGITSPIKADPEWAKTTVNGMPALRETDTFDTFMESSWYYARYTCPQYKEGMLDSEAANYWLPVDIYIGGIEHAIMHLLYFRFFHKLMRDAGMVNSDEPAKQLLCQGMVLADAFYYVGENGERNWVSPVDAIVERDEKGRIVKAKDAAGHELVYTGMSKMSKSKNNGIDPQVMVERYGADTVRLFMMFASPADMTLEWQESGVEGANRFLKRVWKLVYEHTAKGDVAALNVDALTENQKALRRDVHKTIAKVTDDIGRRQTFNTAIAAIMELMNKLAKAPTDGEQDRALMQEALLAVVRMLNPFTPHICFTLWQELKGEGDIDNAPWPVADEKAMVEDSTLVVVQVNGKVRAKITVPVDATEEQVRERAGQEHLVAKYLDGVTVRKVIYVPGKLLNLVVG

In general, inhibition refers to the change of the read-out against control, counted positive when it falls. Take `CC(C)C[C@H](N)C(=O)NS(=O)(=O)OC[C@H]1OC[C@@H](CCCn2cc(-c3ccc(OC(F)(F)F)cc3)nn2)[C@H](O)[C@@H]1O`: the inhibition at 128 µM in assay [1] stood at 27.8%. For the same compound, the outcome in the assay on Candida albicans, with Escherichia coli [2] and with Staphylococcus aureus [3] was inactive. Further, the Ki at Leucine--tRNA ligase was found to be 17.8 nM.

For the compound `CCCCCCCCc1cn(CCC[C@@H]2CO[C@H](COS(=O)(=O)NC(=O)[C@@H](N)CC(C)C)[C@@H](O)[C@H]2O)nn1`, in assay [1], the inhibition at 128 µM turned out to be 4.26%. The result with Candida albicans, with Escherichia coli [2] and in the assay with Staphylococcus aureus [3] was inactive. Besides, the Ki at Leucine--tRNA ligase stood at 52.4 nM.

`CC(C)C[C@H](N)C(=O)NS(=O)(=O)OC[C@H]1OC[C@@H](CCCn2cc(CNC(=O)c3ccccc3)nn2)[C@H](O)[C@@H]1O`: the result with Candida albicans, in the assay on Escherichia coli [2] and with Staphylococcus aureus [3] was inactive. Further, the Ki at Leucine--tRNA ligase is 31.3 nM.

`CC(C)C[C@H](N)C(=O)NS(=O)(=O)OC[C@H]1OC[C@@H](CCCn2cc(CCCCO)nn2)[C@H](O)[C@@H]1O`: the inhibition at 128 µM in assay [1] is 23.2%. The result in the assay with Candida albicans, in the assay on Escherichia coli [2] and in the assay with Staphylococcus aureus [3] was inactive. In addition, the Ki at Leucine--tRNA ligase was determined as 388 nM.

A word on the IC50: it is the concentration that gives 50% inhibition. As to `COc1c(N2C[C@@H]3CCCN[C@@H]3C2)c(F)cc2c(=O)c(C(=O)O)cn(C3CC3)c12` [MOXIFLOXACIN], the IC50 in assay [4] was determined as 250 nM.

On to `CC(C)C[C@H](N)C(=O)NS(=O)(=O)OC[C@H]1OC[C@@H](CCCn2cc(CNCc3ccccc3)nn2)[C@H](O)[C@@H]1O`, for which the inhibition at 128 µM in assay [1] is 12.1%. Moreover, the result with Candida albicans, in the assay on Escherichia coli [2] and with Staphylococcus aureus [3] was inactive. In addition, the Ki on Leucine--tRNA ligase is 1260 nM.

Regarding `CC(C)C[C@H](N)C(=O)NS(=O)(=O)OC[C@H]1OC[C@@H](CCCn2cc(-c3cccnc3)nn2)[C@H](O)[C@@H]1O`, the inhibition at 128 µM in assay [1] is 16.9%. Also, the outcome with Candida albicans, with Escherichia coli [2] and with Staphylococcus aureus [3] was inactive. Moreover, the Ki at Leucine--tRNA ligase turned out to be 31.6 nM.

As for `CC(C)C[C@H](N)C(=O)NS(=O)(=O)OC[C@H]1OC[C@@H](CCCn2cc(CN)nn2)[C@H](O)[C@@H]1O`, the inhibition at 128 µM in assay [1] came out at 9.44%. For the same compound, the outcome in the assay on Candida albicans, in the assay on Escherichia coli [2] and with Staphylococcus aureus [3] was inactive. Further, the Ki on Leucine--tRNA ligase came out at 2970 nM.

As to `CC(C)C[C@H](N)C(=O)NS(=O)(=O)OC[C@H]1O[C@@H](CCn2nnc(-c3ccccc3)n2)[C@H](O)[C@@H]1O`, the inhibition at 128 µM in assay [1] came to 49.8%. Also, the result in the assay on Candida albicans, in the assay with Escherichia coli [2] and in the assay with Staphylococcus aureus [3] was inactive. In addition, the Ki at Leucine--tRNA ligase came out at 30.9 nM.

As for `CC(C)C[C@H](N)C(=O)NS(=O)(=O)OC[C@H]1OC[C@@H](CCCn2cc(CCc3ccccc3)nn2)[C@H](O)[C@@H]1O`, the inhibition at 128 µM in assay [1] worked out at 38.2%. Moreover, the result in the assay on Candida albicans, in the assay with Escherichia coli [2] and in the assay with Staphylococcus aureus [3] was inactive. Besides, the Ki on Leucine--tRNA ligase turned out to be 108 nM.

With `C[C@H]1c2cccc(O)c2C(=O)C2=C(O)[C@]3(O)C(=O)C(C(N)=O)=C(O)[C@@H](N(C)C)[C@@H]3[C@@H](O)[C@@H]21` [DOXYCYCLINE], the half-inhibitory concentration (IC50) in the assay with Escherichia coli [5] came out at 730 nM; in the assay with Staphylococcus aureus [6] it was 110 nM.

Consider `CCCCCc1ccc(-c2cn(CCC[C@@H]3CO[C@H](COS(=O)(=O)NC(=O)[C@@H](N)CC(C)C)[C@@H](O)[C@H]3O)nn2)cc1`, for which the IC50 in assay [4] is 24700 nM. Further, the inhibition at 128 µM in assay [1] came out at 86.1%. For the same compound, the result in the assay with Candida albicans, with Escherichia coli [2] and with Staphylococcus aureus [3] was inactive. Also, the Ki on Leucine--tRNA ligase worked out at 5.51 nM.
